Experimental data taken from ChEMBL document CHEMBL4196202, “Discovery and Structure-Based Optimization of Benzimidazole-Derived Activators of SOS1-Mediated Nucleotide Exchange on RAS” (J Med Chem, 2018).
Calls of active or inactive are those of the source. The rule behind the calls is not given here.

How the values were obtained:
[1] = biological target: T1, Son of sevenless homolog 1 (Homo sapiens, UniProt Q07889); test: Activation of human recombinant N-terminal His6-tagged SOS1 (564 to 1049 residues) expressed in BL21-RIL Escherichia coli assessed as SOS1-RAS complex formation by measuring exchange of GTP to BODIPY-GDP measured every 3 secs for 30 mins by nucleotide exchange assay
T1 sequence (Q07889 whole entry): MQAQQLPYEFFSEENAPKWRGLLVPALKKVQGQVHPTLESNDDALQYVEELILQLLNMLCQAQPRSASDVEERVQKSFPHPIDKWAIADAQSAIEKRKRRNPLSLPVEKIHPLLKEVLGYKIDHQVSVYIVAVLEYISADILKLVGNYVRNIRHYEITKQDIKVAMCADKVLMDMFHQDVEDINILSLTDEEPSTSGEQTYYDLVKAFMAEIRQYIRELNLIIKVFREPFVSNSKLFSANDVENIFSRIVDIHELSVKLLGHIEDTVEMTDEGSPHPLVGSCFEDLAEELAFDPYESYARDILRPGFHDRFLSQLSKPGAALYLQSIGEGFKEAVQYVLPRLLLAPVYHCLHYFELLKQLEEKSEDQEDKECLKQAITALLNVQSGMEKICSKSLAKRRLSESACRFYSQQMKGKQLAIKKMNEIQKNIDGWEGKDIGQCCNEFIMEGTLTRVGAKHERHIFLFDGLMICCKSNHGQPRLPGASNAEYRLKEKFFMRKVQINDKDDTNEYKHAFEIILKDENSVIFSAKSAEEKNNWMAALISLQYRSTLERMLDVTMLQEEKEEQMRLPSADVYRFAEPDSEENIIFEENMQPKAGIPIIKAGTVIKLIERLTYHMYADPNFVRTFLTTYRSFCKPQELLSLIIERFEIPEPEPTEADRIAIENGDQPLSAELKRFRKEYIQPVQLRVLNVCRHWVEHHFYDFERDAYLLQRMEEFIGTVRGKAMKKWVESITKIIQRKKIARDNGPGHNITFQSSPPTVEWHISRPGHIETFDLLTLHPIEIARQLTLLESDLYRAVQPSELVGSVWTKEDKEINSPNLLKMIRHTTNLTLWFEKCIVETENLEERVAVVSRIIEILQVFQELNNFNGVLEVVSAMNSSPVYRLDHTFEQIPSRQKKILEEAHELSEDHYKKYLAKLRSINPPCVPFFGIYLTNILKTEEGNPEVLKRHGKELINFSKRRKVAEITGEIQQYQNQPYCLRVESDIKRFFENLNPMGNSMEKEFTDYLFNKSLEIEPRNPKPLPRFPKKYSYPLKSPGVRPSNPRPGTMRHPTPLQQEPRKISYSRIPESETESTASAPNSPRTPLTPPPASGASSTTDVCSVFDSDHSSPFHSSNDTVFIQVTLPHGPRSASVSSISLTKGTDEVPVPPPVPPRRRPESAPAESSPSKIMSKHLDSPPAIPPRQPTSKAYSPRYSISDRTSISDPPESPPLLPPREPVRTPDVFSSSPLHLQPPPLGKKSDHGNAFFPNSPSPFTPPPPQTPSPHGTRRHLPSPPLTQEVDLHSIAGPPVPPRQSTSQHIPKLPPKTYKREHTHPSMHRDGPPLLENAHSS

[2] = biological target: T2, Son of sevenless homolog 1 (Homo sapiens) (UniProt Q07889); test: Activation of human recombinant N-terminal His6-tagged SOS1 (564 to 1049 residues) expressed in BL21-RIL Escherichia coli assessed as SOS1-RAS complex formation by measuring exchange of GTP to BODIPY-GDP measured every 3 secs for 30 mins by nucleotide exchange assay relative to control; set-up: concentration or dose not given beside the values
T2 sequence (whole entry): T1 sequence (Q07889 whole entry)

[3] = biological target: T1, Son of sevenless homolog 1; test: Binding affinity to human recombinant N-terminal His6-tagged SOS1 (564 to 1049 residues) expressed in BL21-RIL Escherichia coli by fluorescent probe S2 based fluorescence polarization anisotrophy saturation binding assay
[4] = biological target: T1, Son of sevenless homolog 1; test: Binding affinity to human recombinant N-terminal His6-tagged SOS1 (564 to 1049 residues) expressed in BL21-RIL Escherichia coli by fluorescent probe S1 based fluorescence polarization anisotrophy saturation binding assay
Method in brief: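 SOS1cat (aa 564–1049) was titrated in a 12-point, 2-fold series from 10 μM top against 50 nM fluorescein-labeled probe. Buffer was 20 mM Tris-HCl pH 7.5, 50 mM NaCl, 1 mM magnesium chloride, with 20 min at room temperature in the dark. Anisotropy was read and Kd reported as mean ± SD of at least three independent experiments.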

[5] = biological target: T1, Son of sevenless homolog 1; test: Activation of SOS1 in human HeLa cells expressing wild type KRAS assessed as induction of ERK1/2 T202/Y204 phosphorylation incubated for 30 mins by In-cell Western assay; assay type: cell-based
[6] = biological target: T2, Son of sevenless homolog 1 (Homo sapiens); test: Activation of SOS1 in human NCI-H727 cells expressing KRAS G12V mutant assessed as induction of ERK1/2 T202/Y204 phosphorylation at 1.5 to 100 uM (lower range) incubated for 30 mins by In-cell Western assay; assay type: cell-based
[7] = biological target: T2, Son of sevenless homolog 1 (Homo sapiens); test: Activation of SOS1 in human NCI-H727 cells expressing KRAS G12V mutant assessed as induction of ERK1/2 T202/Y204 phosphorylation at 1.5 to 100 uM (higher range) incubated for 30 mins by In-cell Western assay; assay type: cell-based
[8] = biological target: T2, Son of sevenless homolog 1 (Homo sapiens); test: Biphasic activity at of SOS1 in human HeLa cells expressing wild type KRAS assessed as reduction in ERK1/2 T202/Y204 phosphorylation at 1.5 to 100 uM (higher range) incubated for 30 mins by In-cell Western assay; assay type: cell-based
[9] = biological target: T2, Son of sevenless homolog 1 (Homo sapiens); test: Biphasic activity at of SOS1 in human HeLa cells expressing wild type KRAS assessed as induction of ERK1/2 T202/Y204 phosphorylation at 1.5 to 100 uM (lower range) incubated for 30 mins by In-cell Western assay; assay type: cell-based
[10] = biological target: Son of sevenless homolog 1 (Homo sapiens, UniProt Q07889); test: Activation of SOS1 in human NCI-H727 cells expressing KRAS G12V mutant assessed as induction of ERK1/2 T202/Y204 phosphorylation incubated for 30 mins by In-cell Western assay; assay type: cell-based

Compound | EC50 [1] | Activity [2] | other results
Cc1cc2c(cc1C)N(Cc1ccccc1)C1=NCCCN12 | 23.2 µM | 64% | –
Cc1cc(Cn2c(N3CCNCC3)nc3c(-c4cnccn4)cc(Cl)cc32)cc(C)c1F | – | – | Kd [3]: 0.39 µM
Cc1cc2nc(N3CCNCC3)n(Cc3ccc(Cl)cc3)c2cc1C | 12.4 µM | 164% | –
Cc1cc(Cn2c(N3CCNCC3)nc3c(N4CCC(N)CC4)cc(Cl)cc32)cc(C)c1F | – | – | Kd [4]: 0.24 µM
Cc1cc(Cn2c(N3CCNCC3)nc3c(-c4ccccc4)cc(Cl)cc32)cc(C)c1F | – | – | Kd [4]: 0.27 µM
Cc1cc2nc(N3CCNCC3)n(Cc3ccc(F)c(F)c3)c2cc1C | 5.9 µM | 183% | –
Cc1cc2nc(NCCN)n(Cc3ccc(F)c(Cl)c3)c2cc1C | 1.9 µM | 114% | –
Cc1cc2nc(N3CCNCC3)n(Cc3ccc(F)c(C)c3)c2cc1C | 4.1 µM | 190% | –
Cc1cc2nc(N3CCN(C)CC3)n(Cc3ccc(F)c(Cl)c3)c2cc1C | 26 µM | 143% | –
Cc1cc2nc(N3CCNCC3)n(Cc3cc(C)c(F)c(C)c3)c2cc1C | 3.7 µM | 270% | –
Cc1cc2nc(N3CCNCC3)n(Cc3ccc(F)cc3)c2cc1C | 5.9 µM | 130% | –
Cc1cc(Cn2c(N3CCNCC3)nc3c(-c4ccccc4C4CCC4)cc(Cl)cc32)cc(C)c1F | – | – | Kd [4]: 0.44 µM
Cc1cc(Cn2c(N3CCNCC3)nc3c(-c4cccnc4)cc(Cl)cc32)cc(C)c1F | – | – | Kd [4]: 0.33 µM
Cc1cc2nc(N3CCNCC3)n(Cc3ccc(F)c(Cl)c3)c2cc1Cl | 3 µM | 200% | –
Cc1cc(Cn2c(N3CCNCC3)nc3c(-c4cn[nH]c4)cc(Cl)cc32)cc(C)c1F | – | – | Kd [3]: 0.18 µM
Cc1cc(Cn2c(N3CCNCC3)nc3c(-c4cncnc4)cc(Cl)cc32)cc(C)c1F | – | – | Kd [3]: 0.35 µM
Cc1cc2nc(NC3CCNCC3)n(Cc3ccc(F)c(Cl)c3)c2cc1C | 37.1 µM | 129% | –
Fc1ccc(CN2C3=NCCCN3c3ccccc32)cc1 | 63 µM | 40% | –
Cc1cc2nc(N3CCC(N)CC3)n(Cc3ccc(F)c(Cl)c3)c2cc1C | 6.6 µM | 114% | –
Cc1cc(Cn2c(N3CCNCC3)nc3c(-c4ccccc4C(C)C)cc(Cl)cc32)cc(C)c1F | – | – | Kd [4]: 0.39 µM
Fc1ccc(Cn2c(N3CCNCC3)nc3ccc(Cl)cc32)cc1Cl | 1 µM | 109% | –
Fc1ccc(Cn2c(N3CCNCC3)nc3ccccc32)cc1Cl | 5.4 µM | 109% | EC50 [5]: 21 µM; Activity [6]: Active; Activity [7]: inactive; Activity [8]: inactive; Activity [9]: Active; EC50 [10]: 51.4 µM
Cc1cc(Cn2c(N3CCNCC3)nc3c(-c4cncnc4C(C)C)cc(Cl)cc32)cc(C)c1F | – | – | EC50 [5]: 8.8 µM; Activity [6]: Active; Activity [7]: Active; Activity [8]: Active; Kd [3]: 0.1 µM; Activity [9]: Active; EC50 [10]: 13.9 µM
Cc1cc(Cn2c(N3CCNCC3)nc3c(-c4cccnn4)cc(Cl)cc32)cc(C)c1F | – | – | Kd [3]: 0.45 µM
Cc1cc2nc(N3CCCNCC3)n(Cc3ccc(F)c(Cl)c3)c2cc1C | 8.5 µM | 176% | –
Cc1cc2ncn(Cc3ccc(F)c(Cl)c3)c2cc1C | > 100 µM | – | –

Compound | EC50 [1] | Activity [2] | other results
Cc1cc(Cn2c(N3CCNCC3)nc3c(-c4ccccc4CO)cc(Cl)cc32)cc(C)c1F | – | – | Kd [3]: 0.14 µM
Cc1cc(Cn2c(N3CCNCC3)nc3c(-c4ccncc4)cc(Cl)cc32)cc(C)c1F | – | – | Kd [3]: 0.24 µM
Cc1cc2nc(N3CCNCC3)n(Cc3ccc(F)c(C(F)(F)F)c3)c2cc1C | 8.1 µM | 263% | –
Cc1ccccc1-c1cc(Cl)cc2c1nc(N1CCNCC1)n2Cc1cc(C)c(F)c(C)c1 | – | – | Kd [3]: 0.21 µM
Cc1cc(Cn2c(N3CCNCC3)nc3c(N4CCOCC4)cc(Cl)cc32)cc(C)c1F | – | – | Kd [3]: 0.13 µM
CCc1ccccc1-c1cc(Cl)cc2c1nc(N1CCNCC1)n2Cc1cc(C)c(F)c(C)c1 | – | – | Kd [4]: 0.21 µM
Cc1cc(Cn2c(N3CCNCC3)nc3c(N4CCC[C@@H]4CN)cc(Cl)cc32)cc(C)c1F | – | – | Kd [3]: 0.24 µM
Fc1ccc(Cn2c(N3CCNCC3)nc3ccc(C(F)(F)F)cc32)cc1Cl | 4.4 µM | 78% | –
Cc1cc(Cn2c(N3CCNCC3)nc3c(-c4ccc(C(F)(F)F)cc4)cc(Cl)cc32)cc(C)c1F | – | – | Kd [4]: 1.05 µM
Fc1ccc(Cn2c(N3CCNCC3)nc3ccc(Br)cc32)cc1Cl | 1.3 µM | 115% | –
Cc1cc(Cn2c(N3CCNCC3)nc3c(N4CCCCC4)cc(Cl)cc32)cc(C)c1F | – | – | Kd [3]: 0.2 µM
Cc1cc2nc(N3CCNCC3)n(Cc3ccc(F)c(C4CC4)c3)c2cc1C | 11.7 µM | 151% | –
Cc1cc2nc(N3CCNCC3)n(Cc3ccccc3)c2cc1C | 8.6 µM | 122% | –
Cc1cc2nc(N3CCNCC3)n(Cc3ccc(C(F)(F)F)cc3)c2cc1C | 19.6 µM | 148% | –
Cc1cc(Cn2c(N3CCNCC3)nc3c(C4=CCNCC4)cc(Cl)cc32)cc(C)c1F | – | – | Kd [4]: 0.25 µM
Cc1ccc2nc(N3CCNCC3)n(Cc3ccc(F)c(Cl)c3)c2c1 | 2.4 µM | 106% | –
Cc1ccc(Cn2c(N3CCNCC3)nc3cc(C)c(C)cc32)cc1 | 36.6 µM | 93% | –
Cc1cc(Cn2c(N3CCNCC3)nc3c(N4CCC[C@H]4CO)cc(Cl)cc32)cc(C)c1F | – | – | Kd [3]: 0.31 µM
Cc1cc2nc(N3CCNCC3)n(Cc3ccc(F)c(Cl)c3)c2cc1C | 2.2 µM | 211% | EC50 [5]: 21.3 µM; Activity [6]: Active; Activity [7]: Active; Activity [8]: Active; Activity [9]: Active; EC50 [10]: 29.1 µM
Cc1cc(Cn2c(N3CCNCC3)nc3c(N4CCC[C@@H]4CO)cc(Cl)cc32)cc(C)c1F | – | – | Kd [3]: 0.38 µM
Cc1cc(Cn2c(N3CCNCC3)nc3c(-c4c(C)cccc4C)cc(Cl)cc32)cc(C)c1F | – | – | Kd [3]: 0.3 µM
Cc1cc(Cn2c(N3CCNCC3)nc3c(-c4cccc(C(F)(F)F)c4)cc(Cl)cc32)cc(C)c1F | – | – | Kd [4]: 0.67 µM
Fc1ccc(Cn2c(N3CCNCC3)nc3ccc(C4CC4)cc32)cc1Cl | 24.3 µM | 65% | –
Cc1cc(Cn2c(N3CCNCC3)nc3c(N4CCC[C@H]4CN)cc(Cl)cc32)cc(C)c1F | – | – | EC50 [5]: 3.2 µM; Activity [6]: Active; Activity [7]: Active; Activity [8]: Active; Kd [3]: 0.14 µM; Activity [9]: Active; EC50 [10]: 7.3 µM
Cc1cc2nc(C3CCNCC3)n(Cc3ccc(F)c(Cl)c3)c2cc1C | 5.6 µM | 128% | –
